Consider 5 compounds from paper PMC6957252 (Bioorganic & medicinal chemistry, 2016).

For test [1] the following is noted: in vivo; cited from earlier work.
For test [2] the following is noted: neuropathic pain model; cited from earlier work.
Test [3] deals with human TRPV1 heterologously expressed in Chinese hamster ovary (CHO) cells (Homo sapiens, UniProt Q8NER1). It is filed as cell-based. The gist of the method: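 45Ca2+ uptake in CHO cells heterologously expressing human TRPV1. […] Ki is calculated to account for competition between capsaicin and antagonist. In agonist mode, 300 nM capsaicin (saturating) defines maximal response, and absence or weakness of uptake is scored as no or weak effect. Values are mean ± SEM of at least three experiments.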

For another test, the target named is human TRPV1 (Homo sapiens, UniProt Q8NER1). As to the kind of experiment: binding competition assay with [3H]RTX. Particulars: ratio of Ki versus 1S. A digest of the protocol: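 Competition binding of [3H]RTX to human TRPV1 heterologously expressed in CHO cells. Binding affinity reported as Ki. Values are mean ± SEM of at least three experiments.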
Chain of human TRPV1 (Q8NER1 whole entry): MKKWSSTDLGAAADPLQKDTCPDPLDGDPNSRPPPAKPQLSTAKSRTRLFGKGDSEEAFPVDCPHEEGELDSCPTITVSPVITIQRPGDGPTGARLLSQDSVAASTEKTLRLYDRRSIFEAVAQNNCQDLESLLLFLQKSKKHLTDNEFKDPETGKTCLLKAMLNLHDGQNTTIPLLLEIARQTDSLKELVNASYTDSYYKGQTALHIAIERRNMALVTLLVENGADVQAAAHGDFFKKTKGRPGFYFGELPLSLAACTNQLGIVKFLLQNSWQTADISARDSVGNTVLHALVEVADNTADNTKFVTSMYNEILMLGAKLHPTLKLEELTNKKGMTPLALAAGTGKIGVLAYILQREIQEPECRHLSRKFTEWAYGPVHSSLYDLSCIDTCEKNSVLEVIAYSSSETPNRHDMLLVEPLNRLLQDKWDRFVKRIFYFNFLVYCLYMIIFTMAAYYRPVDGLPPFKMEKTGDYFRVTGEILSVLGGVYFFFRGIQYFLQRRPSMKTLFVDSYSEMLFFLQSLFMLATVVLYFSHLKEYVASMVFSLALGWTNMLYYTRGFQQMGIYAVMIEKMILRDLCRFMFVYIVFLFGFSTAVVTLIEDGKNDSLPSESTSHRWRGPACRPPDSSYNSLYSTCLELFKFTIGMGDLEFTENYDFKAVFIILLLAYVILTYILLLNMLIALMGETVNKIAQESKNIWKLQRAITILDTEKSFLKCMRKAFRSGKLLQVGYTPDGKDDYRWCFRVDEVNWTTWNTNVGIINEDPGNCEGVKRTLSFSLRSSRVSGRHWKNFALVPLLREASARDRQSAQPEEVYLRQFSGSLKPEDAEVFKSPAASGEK

Chain of human TRPV1 heterologously expressed in Chinese hamster ovary (CHO) cells (Q8NER1 whole entry): as above

For the compound `CC1CCN(c2nc(C(F)(F)F)ccc2CNC(=O)C(C)c2ccc(NS(C)(=O)=O)c(F)c2)CC1` (stereo not shown) [Compound 1], in test [1], the “effect on capsaicin-induced hypothermia” value is given as “blocked capsaicin-induced hypothermia”. Also, the antiallodynic activity entry in test [2] is “potent antiallodynic activity”.

Turning to `CC(C(=O)NCc1ccc(C(F)(F)F)nc1NS(=O)(=O)c1ccccc1)c1ccc(NS(C)(=O)=O)c(F)c1` (stereo not shown) [Compound 6, 2-(3-Fluoro-4-(methylsulfonamido)phenyl)-N-((2-(phenylsulfonamido)-6-(triflu-oromethyl)pyridin-3-yl)methyl)propanamide], in test [3] (binding affinity and antagonism, Table 1 series), the “activity on hTRPV1 (in words)” value is “little activity”. With `CC(C(=O)NCc1ccc(C(F)(F)F)nc1N(Cc1ccccc1)S(=O)(=O)c1ccccc1)c1ccc(NS(C)(=O)=O)c(F)c1` (stereo not shown) [Compound 12, N-((2-(N-Benzylphenylsulfonamido)-6-(trifluoromethyl)pyridin-3-yl)methyl)-2-(3-fluoro-4-(methylsulfonamido)phenyl)propanamide], the “fold reduction in antagonism compared to lead compound 1” value in test [3] (ratio of Ki(ant) versus compound 1) turned out to be 2.5 fold. Take `C[C@H](C(=O)NCc1ccc(C(F)(F)F)nc1N(Cc1ccccc1)S(=O)(=O)c1ccccc1)c1ccc(NS(C)(=O)=O)c(F)c1` [Compound 12S, (S)-N-((2-(N-Benzylphenylsulfonamido)-6-(trifluoromethyl)pyridin-3-yl)methyl)-2-(3-fluoro-4-(methylsulfonamido)phenyl)propanamide]: in test [3] (ratio of Ki(ant) versus 1S), the “fold decrease in antagonism compared to 1S” value stood at 1.5 fold. Moreover, at human TRPV1, the “fold increase in binding affinity compared to 1S” value worked out at 5 fold. As to `COc1ccc(CN(c2nc(C(F)(F)F)ccc2CNC(=O)C(C)c2ccc(NS(C)(=O)=O)c(F)c2)S(=O)(=O)c2ccccc2)cc1` (stereo not shown) [Compound 19, 2-(3-Fluoro-4-(methylsulfonamido)phenyl)-N-((2-(N-(4-methoxybenzyl)phenyl-sulfonamido)-6-(trifluoromethyl)pyridin-3-yl)methyl)propanamide], the “fold more potent antagonism than 12” value in test [3] (ratio of Ki(ant) versus 12) is given as “ca. 3 fold”.
